Reference: PubChem BioAssay
Inconclusive results are not listed. Active and inactive are the calls of the source.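 Rule for the calls, unless noted: active = RAM network inhibition above 8.4% in each of two replicates, 3 SD over the compound average; inconclusive = above 8.4% inhibition in only one replicate; inactive = 8.4% inhibition or less in each replicate.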

Key:
[1] = S. cerevisiae growth inhibition in permissive medium (OD615), pilot counter-assay for S. cerevisiae lifespan shortening project, permissive growth control (AID 705;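 active = growth inhibition above 25% in both replicates, a cutoff set 3 SD above the mean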); settings: OD615, 24 h, at 10 µM, hits give high values
Procedure, shortened: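 assay system = Saccharomyces cerevisiae strain carrying genetically modified DeaD replicative-lifespan system | medium = SC raffinose/galactose permissive medium | dosing = 10 µM single dose, 0.25% DMSO | schedule = 24 h compound exposure at 30 °C after 4 h pre-growth | measured by = OD at 615 nm | read-out basis = growth inhibition from lowered OD615 after 24 h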

[2] = S. cerevisiae growth inhibition in restrictive medium, OD615, pilot screen, restrictive growth control, yeast lifespan reduction project (AID 706;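 active = growth inhibition above a set limit, 3 SD over mean compound inhibition, in both replicates, cut at about 43% in these data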;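 note: modified DeaD lifespan yeast strain shifted to restrictive glucose medium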); settings: OD615, 48 h, at 10 µM, hits give high values
Procedure, shortened: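 Buffer or medium: CSMM-D glucose medium. Material: genetically modified Saccharomyces cerevisiae, DeaD replicative lifespan assay strain. Times: 48 h compound exposure at 30 °C. Measured by: optical density at 615 nm.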

[3] = doxorubicin toxicity protection in MRP-1 cells – H69AR cells, CellTiter-Glo, duplicate, MRP-1 activator project, pilot screen (AID 807;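 active = viability increase at or above a cutoff of the median across tested compounds plus 3 SD, cut at about 8.5% in these data, passing the limit was not always enough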;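 note: compound pretreatment 18-22 h then 72 h combined with doxorubicin; 0% = doxorubicin alone and 100% = vehicle without doxorubicin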); settings: H69AR viability with doxorubicin, CellTiter-Glo luminescence; at 10 µM; hits give high values
[4] = viability of HCT116 without oncogenic beta-catenin – human colon tumor cells, pilot screen (AID 823;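 active = cell viability at or below a set limit in both duplicate runs, the limit being the all-compound median minus 4 SD, cut at about 23% in these data, passing the limit was not always enough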;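 note: 0% = wells killed by 20 µM Hyamine and 100% = untreated DMSO cell wells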); settings: HCT116 beta-catenin knockout viability, CellTiter-Glo, 60 h; at 10 µM; hits give low values
[5] = viability of PTEN-null HCT116 cells – cell-based, HCT116 clonal line, CellTiter-Glo, pilot screen (AID 824;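 active = viability at or below 27.92% in each of two runs, the all-compound median minus 4 SD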;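 note: 0% = 20 µM Hyamine control and 100% = vehicle cell control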); settings: HCT116 PTEN-deleted viability, 60 h, at 10 µM, hits give low values
[6] = RAM pathway blockade in budding yeast – dse1pr::URA3 reporter, 5-FOA selection, pilot screen (AID 869;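 active = inhibition over a set limit, the all-compound mean plus 3 SD, in both replicate runs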;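 note: 0% = DMSO wells with no growth and 100% = 10 µM 1-NA-PP1 with full growth; RAM network block rescues cells from 5-FOA so hits raise OD615 growth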); settings: S. cerevisiae dse1pr::URA3 5-FOA growth, OD615, 2 d; at 10 µM; hits give high values; strain carries analog-sensitive mutant Cbk1 kinase
[7] = RAM signaling pathway blockade in yeast – S. cerevisiae, Pdr1DBD-CYC8 efflux-inhibited sensitized strain, primary screen (AID 1298);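 note: 0% = DMSO untreated cells without growth and 100% = 10 µM 1-NA-PP1 full growth; higher means more yeast growth rescued from 5-FOA killing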; settings: S. cerevisiae cbk1-as DSE1-URA3 strain, 5-FOA growth OD615, 2 d; at 50 µM; hits give high values

COC(=O)c1ccc(Cl)c(NC(=O)NC2CCCCC2)c1
inactive: growth inhibition [1] -15.1% | growth inhibition [2] -5.54% | viability increase [3] -1.61% | viability [4] 96.3% | viability [5] 93% | inhibition [6] 2.23% | RAM network inhibition [7] 6.1%

CCCCCCc1c(O)nc(SCC(=O)O)[nH]c1=O
inactive: growth inhibition [1] 5.63% | growth inhibition [2] 13.4% | viability increase [3] 0.25% | viability [4] 108% | viability [5] 101% | inhibition [6] 2.51% | RAM network inhibition [7] -0.58%

CC(=O)/C(C(=N)N1CCN(Cc2ccccc2)CC1)=C(\C)O
inactive: growth inhibition [1] -12.7% | growth inhibition [2] -5.25% | viability increase [3] -0.02% | viability [4] 103% | viability [5] 101% | inhibition [6] 2.4% | RAM network inhibition [7] 2.85%

CC12C(=O)N(c3cccc4cccnc34)C(=O)C1C1C=CC2C1 (configuration not stated)
inactive: growth inhibition [1] -7.71% | growth inhibition [2] 2.71% | viability increase [3] -1.54% | viability [4] 103% | viability [5] 102% | inhibition [6] 0.395% | RAM network inhibition [7] 1.05%

Cn1c(Cn2c(=O)sc3ccccc32)nnc1SCC(=O)NCc1ccco1
inactive: growth inhibition [1] 0.17% | growth inhibition [2] 8.09% | viability increase [3] -4.73% | viability [4] 109% | viability [5] 104% | inhibition [6] 1.93% | RAM network inhibition [7] 6.92%

O=S1(=O)N=C(Nc2ccc(O)c(CN3CCCCC3)c2)c2ccccc21
inactive: growth inhibition [1] 5.56% | growth inhibition [2] -0.14% | viability increase [3] -3.07% | viability [4] 90.8% | viability [5] 97.1% | inhibition [6] 2.89% | RAM network inhibition [7] 6.37%

O=C1CSC(c2nn(-c3ccccc3)cc2-c2cc3ccccc3oc2=O)N1Cc1ccco1 (configuration not stated)
inactive: growth inhibition [1] -1.13% | growth inhibition [2] 1.33% | viability increase [3] -4.75% | viability [4] 77.4% | viability [5] 76.9% | inhibition [6] 2.16% | RAM network inhibition [7] 2.95%

CCOC(=O)N1CCN(C(=O)c2cc(C)no2)CC1
inactive: growth inhibition [1] -9.98% | growth inhibition [2] -7.27% | viability increase [3] 1.34% | viability [4] 104% | viability [5] 109% | inhibition [6] 1.04% | RAM network inhibition [7] 2.19%

COc1ccc(-c2nnnn2C)cc1S(=O)(=O)NCCc1ccccc1
inactive: growth inhibition [1] -8.48% | growth inhibition [2] 2.52% | viability increase [3] 0.12% | viability [4] 97.5% | viability [5] 104% | inhibition [6] 1% | RAM network inhibition [7] 3.03%

COc1ccccc1NC(=O)c1c(NC(=O)c2ccco2)sc2c1CCC2
inactive: growth inhibition [1] -9.49% | growth inhibition [2] -18.1% | viability increase [3] -2.92% | viability [4] 80.2% | viability [5] 72% | inhibition [6] 2.31% | RAM network inhibition [7] 2.6%

CCn1cc(C2=NC(c3ccccc3)CO2)c2ccccc21 (configuration not stated)
inactive: growth inhibition [1] -11% | growth inhibition [2] -8.14% | viability increase [3] -4.95% | viability [4] 91.6% | viability [5] 83.3% | inhibition [6] 1.46% | RAM network inhibition [7] 0.69%

COc1cc(CN2CCN(c3cccc(C)c3C)CC2)cc(Br)c1O
inactive: growth inhibition [1] -4.04% | growth inhibition [2] 0.7% | viability increase [3] -2.57% | viability [4] 80.7% | viability [5] 86.6% | inhibition [6] -0.235% | RAM network inhibition [7] 1.51%

Cn1c(NC(=O)c2cccs2)cc(=O)n(C)c1=O
inactive: growth inhibition [1] 7.14% | growth inhibition [2] 0.885% | viability increase [3] -1.55% | viability [4] 107% | viability [5] 95.5% | inhibition [6] 0.13% | RAM network inhibition [7] -1.35%

CCCOc1nc2c(c(=O)n(C)c(=O)n2C)n1CCC
inactive: growth inhibition [1] -7.2% | growth inhibition [2] -10.2% | viability increase [3] -2.13% | viability [4] 82.2% | viability [5] 86.6% | inhibition [6] 1.4% | RAM network inhibition [7] -0.88%

CCN1CCN(Cc2ccc(NC(=O)Nc3ccc(OC)cc3)cc2)CC1
inactive: growth inhibition [1] 5.68% | growth inhibition [2] 1.98% | viability increase [3] 0.19% | viability [4] 104% | viability [5] 108% | inhibition [6] 2.09% | RAM network inhibition [7] 1.09%

CCn1c(C2CC(=O)N(Cc3ccccc3)C2)nc2ccccc21 (configuration not stated)
inactive: growth inhibition [1] 7.85% | growth inhibition [2] 7.52% | viability increase [3] -2.06% | viability [4] 102% | viability [5] 91.3% | inhibition [6] -0.3% | RAM network inhibition [7] 4.25%

CC1(C)Cc2c(C#N)c(NC3CCCCC3)nc(-c3ccco3)c2CO1
inactive: growth inhibition [1] -15.4% | growth inhibition [2] -17.4% | viability increase [3] -6.33% | viability [4] 80.3% | viability [5] 76.3% | inhibition [6] 3.23% | RAM network inhibition [7] 0.53%

CCn1c2c(c3cc(Cl)ccc31)CCCC2=O
inactive: growth inhibition [1] -8.81% | growth inhibition [2] -10.1% | viability increase [3] -0.32% | viability [4] 96% | viability [5] 97.8% | inhibition [6] 0.915% | RAM network inhibition [7] 4.07%

O=C(OCC(=O)N1CCN(C(=O)c2ccco2)CC1)c1sc2ccccc2c1Cl
inactive: growth inhibition [1] -14.3% | growth inhibition [2] -20.1% | viability increase [3] -2.74% | viability [4] 96.3% | viability [5] 102% | inhibition [6] 0.845% | RAM network inhibition [7] 5.57%

COc1ccc(C2CC(c3ccc(Cl)c(Cl)c3)Nc3nc(N)nn32)cc1 (configuration not stated)
inactive: growth inhibition [1] -6.79% | growth inhibition [2] 12.7% | viability increase [3] -2.3% | viability [4] 75.4% | viability [5] 76.4% | inhibition [6] 2.52% | RAM network inhibition [7] 5.52%

CCOC(=O)Cn1c(=O)oc2cc(S(=O)(=O)N3CCCC(C(=O)OCC)C3)ccc21 (configuration not stated)
inactive: growth inhibition [1] -2.33% | growth inhibition [2] -20.5% | viability increase [3] -1.74% | viability [4] 95.4% | viability [5] 90.7% | inhibition [6] 0.87% | RAM network inhibition [7] 1.99%

COCCn1c(=NC(=O)CSC(C)=O)sc2cc(OC)ccc21
inactive: growth inhibition [1] -27.6% | growth inhibition [2] 18.1% | viability increase [3] -6.74% | viability [4] 88% | viability [5] 83.8% | inhibition [6] 0.53% | RAM network inhibition [7] 0.96%

CCN=C1SC(CC(=O)NC(N)=O)C(=O)N1CC (configuration not stated)
inactive: growth inhibition [1] -12.5% | growth inhibition [2] -17.8% | viability increase [3] 0.51% | viability [4] 101% | viability [5] 101% | inhibition [6] 1.3% | RAM network inhibition [7] 1.66%

CC(c1ccccc1)N1CNc2c(c(=O)n(C)c(=O)n2C)C1 (configuration not stated)
inactive: growth inhibition [1] -8.04% | growth inhibition [2] 2.52% | viability increase [3] -1.82% | viability [4] 94.3% | viability [5] 92.2% | inhibition [6] 0.02% | RAM network inhibition [7] 0.77%

Cc1nc2ccccc2n1-c1ccccc1
inactive: growth inhibition [1] -0.46% | growth inhibition [2] 10.2% | viability increase [3] 0.08% | viability [4] 89.1% | viability [5] 96.4% | inhibition [6] 0.185% | RAM network inhibition [7] 4.25%

CCCCC(CC)CNC(=O)c1cccs1 (configuration not stated)
inactive: growth inhibition [1] 6.58% | growth inhibition [2] 13.6% | viability increase [3] 0.39% | viability [4] 79.2% | viability [5] 85.8% | inhibition [6] -0.705% | RAM network inhibition [7] -1.28%

Cc1ccc(-c2nnc(N3CCCCC3)c3ccccc23)cc1S(=O)(=O)N1CCN(C)CC1
inactive: growth inhibition [1] -1.95% | growth inhibition [2] -1.92% | viability increase [3] -5.28% | viability [4] 48% | viability [5] 60.2% | inhibition [6] 0.285% | RAM network inhibition [7] -2.14%

N#CC1=C(N)SC(N)=C(C#N)C1C1CC=CCC1 (configuration not stated)
inactive: growth inhibition [1] -18.9% | growth inhibition [2] -10.4% | viability increase [3] -0.79% | viability [4] 108% | viability [5] 97.5% | inhibition [6] 2.11% | RAM network inhibition [7] 0.74%

Cn1c(=O)c2c(SCC(=O)N3CCC(Cc4ccccc4)CC3)nc(C3CC3)nc2n(C)c1=O
inactive: growth inhibition [1] -0.44% | growth inhibition [2] -9.93% | viability increase [3] -1.06% | viability [4] 92.9% | viability [5] 88.1% | inhibition [6] 1.28% | RAM network inhibition [7] 0.47%

CC(=O)Nc1ccc(S(=O)(=O)n2cnc3cc(C)c(C)cc32)cc1
inactive: growth inhibition [1] -7.58% | growth inhibition [2] 1.31% | viability increase [3] -0.2% | viability [4] 99.6% | viability [5] 92.2% | inhibition [6] -0.09% | RAM network inhibition [7] 1.45%

CCSCCOC(=O)C1=C(C)N(C)C(=O)NC1c1cc(OC)ccc1OC (configuration not stated)
inactive: growth inhibition [1] 0.26% | growth inhibition [2] -2.77% | viability increase [3] 1.05% | viability [4] 94.2% | viability [5] 93.8% | inhibition [6] 0.645% | RAM network inhibition [7] 2.69%

CCN1c2ccccc2NC2N=C(OC)C(c3ccccc3)C21 (configuration not stated)
inactive: growth inhibition [1] -38.2% | growth inhibition [2] 7.12% | viability increase [3] -8.25% | inhibition [6] 2.47% | RAM network inhibition [7] 3.8%
active: viability [4] 3.31% | viability [5] 2.97%

O=C(COc1ccc(S(=O)(=O)NC2CCCCC2)cc1)Nc1ccc2c(c1)OCCO2
inactive: growth inhibition [1] -2.47% | growth inhibition [2] 4.23% | viability increase [3] -2.05% | viability [4] 84% | viability [5] 70.8% | inhibition [6] 2.25% | RAM network inhibition [7] 5.01%

c1ccc(CNn2c(N3CCOCC3)nc3ccccc32)cc1
inactive: growth inhibition [1] -14.9% | growth inhibition [2] -10.9% | viability increase [3] -3.02% | viability [4] 93% | viability [5] 93.2% | inhibition [6] 0.5% | RAM network inhibition [7] 4.26%

CCOc1ccccc1Nc1nnc(Cc2ccccc2Cl)c(=O)[nH]1
inactive: growth inhibition [1] -24.5% | growth inhibition [2] -19.1% | viability increase [3] -2.83% | viability [4] 90.7% | viability [5] 94.6% | inhibition [6] 0.115% | RAM network inhibition [7] 5.74%

c1ccc(N2CCOCC2)c(Nc2nc3ccccc3n3cnnc23)c1
inactive: growth inhibition [1] -8.77% | growth inhibition [2] -1.25% | viability increase [3] -2.57% | viability [4] 66.3% | viability [5] 49.1% | inhibition [6] 1.02% | RAM network inhibition [7] 9.05%
